ChEMBL document CHEMBL4400543, “Identification and Characterization of AES-135, a Hydroxamic Acid-Based HDAC Inhibitor That Prolongs Survival in an Orthotopic Mouse Model of Pancreatic Cancer” (J Med Chem, 2019)
pIC50: −log10 of the molar value. The source made the active and inactive calls.

How the values were obtained:
[1] = Drug uptake in NSG mouse serum at 20 mg/kg, ip administered as single dose and measured at 4 hrs by HPLC-MS/MS analysis; assay type: ADME, organism-based; conditions: read-out: Drug uptake
How it was run: (§1)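 NSG mice given a single 20 mg/kg IP dose in Cremophor EL/EtOH (1:1, 4% final volume)/sterile saline. Tail-vein blood at 0.5, 1, 2, 4, 8 and 24 h, n = 2. Drug quantified in serum/plasma. Half-life and clearance calculated assuming 100% bioavailability.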

[2] = Drug uptake in NSG mouse serum at 20 mg/kg, ip administered as single dose and measured at 24 hrs by HPLC-MS/MS analysis; assay type: ADME, organism-based; conditions: read-out: Drug uptake; how it was run: as §1
[3] = target: Signal transducer and activator of transcription 3 (Homo sapiens) (UniProt P40763); experiment: Inhibition of STAT3 phosphorylation at S727 residue in human BTSC 143EF cells at 1 to 10 uM after 24 hrs by Western blot method; assay type: cell-based
How it was run: (§2)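 BTSCs dissociated to single cells and treated with drug or DMSO. Lysed in RIPA buffer with protease inhibitors. 20 μg lysate run on SDS-PAGE and transferred to nitrocellulose. Blocked in 5% milk, primary antibody overnight at 4 °C, then HRP secondary for 1 h.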

[4] = Toxicity in NSG mouse assessed as body weight loss at 60 mg/kg, ip administered daily for 4 to 5 days; assay type: organism-based; conditions: in vivo
How it was run: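 NSG mice were dosed IP daily across a range of doses for 4–5 days (n = 6). Animals were weighed before and after dosing, and toxicity was scored as percentage body-weight loss.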

[5] = Selectivity ratio of IC50 for human CAF19 cells to IC50 for human Pa03C cells
[6] = Drug uptake in NSG mouse serum at 20 mg/kg, ip administered as single dose and measured at 2 hrs by HPLC-MS/MS analysis; assay type: ADME, organism-based; conditions: read-out: Drug uptake; how it was run: as §1
Panc1005 [7] = experiment: Cytotoxicity against human Panc 10.05 monolayer cells assessed as reduction in tumor spheroid intensity after 72 hrs by Alamar Blue assay; assay type: functional, cell-based; conditions: Panc1005, 72 h
How it was run: (§3)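 Monolayer proliferation of STR-authenticated, mycoplasma-checked patient-derived PDAC lines and mouse KPC cells. Plated at 2000 cells/well, treated 72 h, read by alamarBlue. At least triplicate, n = 3–5.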

[8] = Cytotoxicity against human MRC9 cells at 50 uM after 72 hrs by CellTiter-Blue assay; assay type: cell-based
How it was run: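 Cells in 10% FBS medium, 10 000 cells/well, treated 24 h after plating. Twofold dilution series from a 50.0 μM top dose to 0.097656 μM, in triplicate, 0.5% DMSO vehicle. 72 h at 37 °C, 5% CO2. CellTiter-Blue for 1–4 h, fluorescence 560/590 nm. IC50 by nonlinear regression.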

[9] = target: Histone deacetylase 11 (Homo sapiens) (UniProt Q96DB2); experiment: Inhibition of recombinant human HDAC11 expressed in SF9 baculoviral system at 10 uM using FAM-labeled acetylated peptide as substrate by EMSA relative to control
How it was run: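 Full-length recombinant human HDACs from an Sf9 baculovirus system. Single-point screen at 10 μM by microfluidic mobility-shift assay with FAM-labeled acetylated peptide substrate. Buffer: 100 mM HEPES pH 7.5, 25 mM KCl, 0.1% BSA, 0.01% Triton X-100, 1% DMSO. % inhibition from product/(substrate + product) against no-inhibitor and no-enzyme controls.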

[10] = Cytotoxicity against human […] cells assessed as reduction in tumor spheroid area after 72 hrs by Alamar Blue assay; assay type: cell-based
How it was run: (§4)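 3D spheroids of patient-derived PDAC cells (tomato red) alone or with CAF19 cells, plus CAF cultures. Imaging read-outs: area is the μ2 of objects above a tomato red intensity threshold; intensity is summed red or green pixel fluorescence after background removal. n = 3–5.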

[11] = Lipophilicity, log D of the compound at pH 7.4 by LC-ESI MS analysis; assay type: physicochemical; conditions: buffer
How it was run: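 Partitioning measured in a 1-octanol/phosphate-buffered saline system at pH 7.4.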

[12] = Cytotoxicity against human Pa02C monolayer cells assessed as reduction in tumor spheroid intensity after 72 hrs by Alamar Blue assay; assay type: functional, cell-based; how it was run: as §3
[13] = target: Histone deacetylase 8 (Homo sapiens) (UniProt Q9BY41); experiment: Inhibition of recombinant human HDAC8 expressed in SF9 baculoviral system at 10 uM using FAM-labeled acetylated peptide as substrate by EMSA relative to control
How it was run: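 Single-point screen at 10 μM compound, using full-length recombinant human enzyme expressed in Sf9 cells. Buffer was HEPES pH 7.5 with KCl, BSA and Triton X-100, and 1% DMSO. Final enzyme was 0.5 nM for HDAC3, 60 nM for HDAC6 and 5.0 nM for HDAC8, with 1 μM FAM-acetylated peptide. Percent inhibition was derived from the product sum ratio relative to DMSO-only (0%) and no-enzyme (100%) controls.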

Histone deacetylase 8 = target: T1, Histone deacetylase 8 (Homo sapiens, UniProt Q9BY41); experiment: Inhibition of recombinant human HDAC8 expressed in SF9 baculoviral system using FAM-labeled acetylated peptide as substrate by EMSA
T1 sequence (Q9BY41 whole entry): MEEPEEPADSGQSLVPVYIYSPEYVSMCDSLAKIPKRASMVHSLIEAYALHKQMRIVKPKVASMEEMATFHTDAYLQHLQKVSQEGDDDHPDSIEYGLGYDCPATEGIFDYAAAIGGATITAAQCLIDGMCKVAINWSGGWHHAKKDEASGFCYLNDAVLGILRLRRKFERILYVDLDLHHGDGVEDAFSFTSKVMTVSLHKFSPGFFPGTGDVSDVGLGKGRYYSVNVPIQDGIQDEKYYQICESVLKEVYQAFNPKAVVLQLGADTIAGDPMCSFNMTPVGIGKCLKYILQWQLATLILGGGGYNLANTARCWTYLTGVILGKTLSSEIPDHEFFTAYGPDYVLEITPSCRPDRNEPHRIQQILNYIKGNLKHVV
How it was run: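 Full-length recombinant human enzyme from an Sf9 baculovirus system, in 100 mM HEPES pH 7.5 with 25 mM KCl, 0.1% BSA, 0.01% Triton X-100 and 1% DMSO. Final enzyme was 0.5 nM for HDAC3, 60 nM for HDAC6 and 5.0 nM for HDAC8. FAM-acetylated peptide was 1 μM. The read-out was product/(substrate+product) by microfluidic mobility shift, with inhibition set against DMSO and no-enzyme controls (quadruplicate). Compounds were tested at 12 threefold-spaced concentrations, and IC50 came from a four-parameter sigmoid fit.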

[14] = target: Histone deacetylase 4 (Homo sapiens) (UniProt P56524); experiment: Inhibition of recombinant human HDAC4 expressed in SF9 baculoviral system at 10 uM using FAM-labeled acetylated peptide as substrate by EMSA relative to control
[15] = target: Signal transducer and activator of transcription 3 (Homo sapiens) (UniProt P40763); experiment: Inhibition of STAT3 phosphorylation at S727 residue in human BTSC 100EF cells at 1 to 10 uM after 24 hrs by Western blot method; assay type: cell-based; how it was run: as §2
Panc1005 [16] = experiment: Cytotoxicity against human Panc 10.05 cells assessed as reduction in tumor spheroid intensity after 72 hrs by Alamar Blue assay; assay type: functional, cell-based; conditions: Panc1005, 72 h; how it was run: as §4
Homo sapiens = species on record: Homo sapiens; experiment: Cytotoxicity against human D458 cells at 39 nM after 72 hrs by Presto Blue assay; assay type: functional, cell-based
How it was run: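 D425 and D458 medulloblastoma cells in DMEM high glucose with 20% FBS, seeded at 1000 cells/well in medium with 1% FBS. Twofold dilutions from 20 μM down to 39 nM. Exposed 3 days at 37 °C. Presto Blue added about 4 h before fluorescence read (540–570 nm). IC50 from % viability versus log concentration.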

Sequence of Signal transducer and activator of transcription 3 (Homo sapiens) (P40763 whole entry): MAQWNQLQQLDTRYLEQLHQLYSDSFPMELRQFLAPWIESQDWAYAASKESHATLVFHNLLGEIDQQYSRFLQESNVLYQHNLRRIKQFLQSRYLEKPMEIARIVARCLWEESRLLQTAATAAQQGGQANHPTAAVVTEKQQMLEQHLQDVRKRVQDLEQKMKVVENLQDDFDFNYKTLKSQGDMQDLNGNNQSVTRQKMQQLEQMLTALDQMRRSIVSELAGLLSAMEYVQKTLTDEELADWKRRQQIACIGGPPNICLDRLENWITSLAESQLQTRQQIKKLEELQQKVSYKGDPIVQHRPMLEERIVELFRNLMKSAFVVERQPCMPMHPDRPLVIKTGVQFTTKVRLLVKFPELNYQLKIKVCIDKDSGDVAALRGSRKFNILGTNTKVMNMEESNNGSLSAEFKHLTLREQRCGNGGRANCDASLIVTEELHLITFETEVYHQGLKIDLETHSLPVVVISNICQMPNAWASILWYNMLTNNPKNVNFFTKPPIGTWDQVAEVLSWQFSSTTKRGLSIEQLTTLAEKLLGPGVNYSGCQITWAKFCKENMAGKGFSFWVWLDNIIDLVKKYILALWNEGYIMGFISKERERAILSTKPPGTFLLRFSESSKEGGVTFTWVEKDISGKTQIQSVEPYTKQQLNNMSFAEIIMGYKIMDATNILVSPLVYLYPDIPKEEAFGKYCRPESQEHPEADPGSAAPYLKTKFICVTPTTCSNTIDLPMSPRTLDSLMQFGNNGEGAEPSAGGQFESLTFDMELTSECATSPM
Sequence of Histone deacetylase 4 (Homo sapiens) (P56524 whole entry): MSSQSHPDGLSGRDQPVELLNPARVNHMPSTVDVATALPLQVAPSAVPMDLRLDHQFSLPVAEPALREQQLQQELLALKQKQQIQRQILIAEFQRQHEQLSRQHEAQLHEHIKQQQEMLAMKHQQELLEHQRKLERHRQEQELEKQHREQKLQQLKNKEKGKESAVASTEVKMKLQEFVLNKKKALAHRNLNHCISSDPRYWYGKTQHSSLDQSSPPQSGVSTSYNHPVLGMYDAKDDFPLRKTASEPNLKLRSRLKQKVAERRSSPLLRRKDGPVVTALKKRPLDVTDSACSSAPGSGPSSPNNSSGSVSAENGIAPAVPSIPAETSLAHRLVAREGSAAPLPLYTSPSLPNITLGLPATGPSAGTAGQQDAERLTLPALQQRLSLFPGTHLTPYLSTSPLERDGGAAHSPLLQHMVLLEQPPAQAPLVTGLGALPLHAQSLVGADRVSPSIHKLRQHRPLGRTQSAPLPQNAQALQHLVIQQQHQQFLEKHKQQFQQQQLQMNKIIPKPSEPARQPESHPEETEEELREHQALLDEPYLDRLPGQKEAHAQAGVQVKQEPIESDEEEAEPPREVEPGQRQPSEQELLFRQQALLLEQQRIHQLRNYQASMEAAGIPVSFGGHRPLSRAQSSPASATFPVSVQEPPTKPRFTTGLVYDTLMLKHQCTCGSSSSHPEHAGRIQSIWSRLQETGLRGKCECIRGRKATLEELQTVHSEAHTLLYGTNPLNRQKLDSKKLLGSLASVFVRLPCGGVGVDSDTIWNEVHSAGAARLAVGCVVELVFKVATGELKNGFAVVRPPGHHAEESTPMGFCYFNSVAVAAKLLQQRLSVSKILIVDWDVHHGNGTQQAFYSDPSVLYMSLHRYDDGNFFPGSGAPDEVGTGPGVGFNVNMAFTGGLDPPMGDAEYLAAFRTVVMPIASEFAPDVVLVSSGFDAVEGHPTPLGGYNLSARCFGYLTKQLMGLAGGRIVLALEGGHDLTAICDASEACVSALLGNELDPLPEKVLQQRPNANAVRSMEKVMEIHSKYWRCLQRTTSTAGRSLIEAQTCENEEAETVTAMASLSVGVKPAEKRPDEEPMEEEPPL
Sequence of Histone deacetylase 11 (Homo sapiens) (Q96DB2 whole entry): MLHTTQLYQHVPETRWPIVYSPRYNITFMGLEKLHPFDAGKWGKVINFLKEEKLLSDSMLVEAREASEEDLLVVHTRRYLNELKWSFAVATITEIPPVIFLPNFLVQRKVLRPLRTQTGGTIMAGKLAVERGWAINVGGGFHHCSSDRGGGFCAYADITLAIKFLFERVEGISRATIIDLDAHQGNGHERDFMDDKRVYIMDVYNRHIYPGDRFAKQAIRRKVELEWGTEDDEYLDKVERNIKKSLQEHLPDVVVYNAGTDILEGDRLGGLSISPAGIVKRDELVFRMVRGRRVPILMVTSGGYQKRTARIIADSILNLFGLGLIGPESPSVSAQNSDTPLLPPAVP

For CC(C)(C)c1ccc(CN(C(=O)CN(Cc2c(F)c(F)c(F)c(F)c2F)S(=O)(=O)c2ccc(F)cc2)c2ccc(C(=O)NO)cc2)cc1, the concentration at 4 h [1] was 3660 ng/mL, the concentration at 24 h [2] was 265 ng/mL and the inhibition [3] was “inactive”. The Activity [4] was “Non-Toxic”, the “Ratio IC50” value [5] was 5 - 6 and the concentration at 2 h [6] was 5390 ng/mL. The pIC50 (Panc1005 [7]) was 5.41, the Activity [8] was “Non-Toxic” and the inhibition [9] was 97%. It also gave a pIC50 [10] of 5.11 to 5.33, a logD [11] of 4.15 and a pIC50 [12] of 5.34. It also gave an inhibition [13] of 94%, a pIC50 (Histone deacetylase 8) of less than 6.00 and an inhibition [14] of 15%. For the same compound, the inhibition [15] was “inactive”, the pIC50 (Panc1005 [16]) was 6.22 and the Activity (Homo sapiens) was “Active”.
